Measurements published in PubChem BioAssay AID588831 (Broad Institute, 2011).
Activity calls are given as the source filed them.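 The calls were made as follows: active = compounds lowering dye-labelled HDL uptake whose fitted half-maximal concentration is at most double the top tested dose; inconclusive = flat fit with moderate inhibition, or an unreliable curve fit; inactive = the rest.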

Target: Scavenger receptor class B member 1 (Mus musculus) (UniProt Q61009)
Experiment: HDL uptake after compound washout, mSR-BI cells – ldlA[mSR-BI] CHO cells, fluorescence, dry powder, mechanism study for SR-BI HDL uptake inhibitor project, dose response (AID 588831)
Settings: DiI-HDL uptake after washout
Procedure, shortened: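 System: ldlA[mSR-BI] CHO cells, LDL-receptor-deficient, overexpressing mouse SR-BI; Buffer or medium: Ham's F12 with 0.5% BSA, 25 mM HEPES pH 7.4; Probe or stimulus: DiI-HDL at 10 µg/mL; Times: 2 h compound pretreatment at 37 °C, 3 h DiI-HDL uptake; Measured by: DiI fluorescence, bottom read.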

Sequence of Scavenger receptor class B member 1 (Mus musculus) (Q61009 whole entry, looked up): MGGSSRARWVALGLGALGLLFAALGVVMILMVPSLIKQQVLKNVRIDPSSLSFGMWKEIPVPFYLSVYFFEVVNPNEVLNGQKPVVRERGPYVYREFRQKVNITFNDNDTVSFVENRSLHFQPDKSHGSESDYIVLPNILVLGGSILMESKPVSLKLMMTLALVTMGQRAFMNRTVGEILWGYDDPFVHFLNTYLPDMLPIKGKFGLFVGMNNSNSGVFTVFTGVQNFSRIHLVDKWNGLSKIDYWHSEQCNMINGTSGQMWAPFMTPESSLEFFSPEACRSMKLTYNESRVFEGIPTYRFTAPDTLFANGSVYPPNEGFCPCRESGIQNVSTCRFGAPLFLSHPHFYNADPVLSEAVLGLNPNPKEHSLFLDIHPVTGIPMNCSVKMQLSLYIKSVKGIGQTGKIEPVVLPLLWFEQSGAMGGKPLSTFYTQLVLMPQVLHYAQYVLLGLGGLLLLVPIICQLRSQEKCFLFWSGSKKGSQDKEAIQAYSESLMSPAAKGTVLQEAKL

Compound | AC50 [nM] | activity change, negative = inhibition (at 35 µM (top of the series))
CCCCCCC1CCC/C1=N\NC(N)=S (stereo not drawn) | 0.987 | –
COCC(=O)N1CCc2cc(-c3csc(NC(=O)c4cc(OC)cc(OC)c4)n3)ccc21 | 315 | –
C[C@H](C(=O)NC1CCCC1)N(C(=O)Cn1nnc(-c2ccc3c(c2)OCO3)n1)C1CCCCC1 | – | inactive
